Experimental findings from PubChem BioAssay are described below.

Experiment [1] can be described thus: Her2 expression decrease, cell viability multiplex – SKBR3 breast tumor cells, AlphaScreen, ATP viability, primary screen (AID 461;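 active = Her2 level under about 52% in both replicate screens, with viability over 70% of control, limit read from the data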;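 as to Her2 level: lower value means less Her2 protein in the cells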;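 as to viability: percent of carrier control wells set as 100% viability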). The settings on record: SKBR3 Her2 protein level, 18-24 h, measured here: SKBR3 viability, ATP luminescence, at 10 µM.
The target of experiment [2] is Receptor tyrosine-protein kinase erbB-2 (Homo sapiens) (UniProt P04626). The description is as above. Conditions: 18-24 h, at 10 µM, stronger effect = lower value.
Experiment [3] can be described thus: reduced viability of SK-BR-3 breast cancer cells – cell-based, 24 h, human, pilot screen (AID 572;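 active = viability at or below 10% of carrier control in both of two separate runs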;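 also: compound exposure lasted between 18 and 24 h rather than exactly 24 h; 100% = carrier-treated control wells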). Conditions: SK-BR-3 viability, CellTiter-Glo luminescence, at 10 µM, stronger effect = lower value.
Experiment [4] can be described thus: HUVEC growth inhibition – cell-based, human, primary screen (AID 575;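 active = viability at or below 30% in both replicate assays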;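 also: 100% = median of untreated cell wells with 0.1% DMSO on each plate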). Conditions: HUVEC proliferation, CellTiter-Glo luminescence, 72 h; at 10 µM; stronger effect = lower value. Put shortly: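 System – primary HUVEC, no more than 12 passages · Medium – Low-serum (2% FBS) EBM, supplemented · Times – 72 h exposure, 37 °C, 5% CO2, 30 min RT equilibration · Measured by – luminescent ATP assay · Read-out – % viability relative to median vehicle-well signal on each plate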

Experiment [5] is described as follows: H69AR cell proliferation blockers – human, duplicate replicates, primary screen (AID 580;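 active = viability at or under a set limit in both replicates, limit being median viability minus 3 SD, cut at about 48% in these data, passing the limit was not always enough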;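 also: 100% = mean luminescence of untreated wells and 0% = no signal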). The settings on record: H69AR lung tumor cells viability, ATP luminescence, 72 h; at 10 µM; stronger effect = lower value.
Experiment [6] is described as follows: MRP1 drug-resistance reversers in H69AR cells – cell-based, doxorubicin co-treatment, pilot screen (AID 601). Conditions: CellTiter-Glo, 72 h, at 10 µM; for differential viability (reversal): stronger effect = higher value.
Experiment [7] is described as follows: yeast transport mutant growth inhibition pilot in 384-well plates, post-Golgi transport modulator project (AID 636; in the data active = inhibition above about 31%). The settings on record: absorbance 615 nm, about 18 h, stronger effect = higher value.
Experiment [8] can be described thus: growth suppression of yeast trafficking mutant, preliminary HTS, modulators of trafficking downstream of Golgi apparatus project, 1536-format plate, OD 615 nm (AID 637; in the data active = inhibition above about 30%). Conditions: yeast transport mutant growth, absorbance 615 nm, 18 h; stronger effect = higher value.
Where [9] appears, read: H69AR cells + 2 uM doxorubicin, measured here: viability with 2 uM doxorubicin, stronger effect = lower value.
[10] abbreviates: H69AR cells, compound alone cytotoxicity.

Active and inactive are the calls of the source.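 The calls were made as follows, unless noted: active = viability loss from added drug above about 55%, and viability with drug at most 40%, in both replicates (limit read from the data, passing the limit was not always enough); inconclusive = both conditions met in only one replicate; inactive = neither replicate meets both conditions.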

Receptor tyrosine-protein kinase erbB-2 (Homo sapiens), sequence (P04626 whole entry, looked up): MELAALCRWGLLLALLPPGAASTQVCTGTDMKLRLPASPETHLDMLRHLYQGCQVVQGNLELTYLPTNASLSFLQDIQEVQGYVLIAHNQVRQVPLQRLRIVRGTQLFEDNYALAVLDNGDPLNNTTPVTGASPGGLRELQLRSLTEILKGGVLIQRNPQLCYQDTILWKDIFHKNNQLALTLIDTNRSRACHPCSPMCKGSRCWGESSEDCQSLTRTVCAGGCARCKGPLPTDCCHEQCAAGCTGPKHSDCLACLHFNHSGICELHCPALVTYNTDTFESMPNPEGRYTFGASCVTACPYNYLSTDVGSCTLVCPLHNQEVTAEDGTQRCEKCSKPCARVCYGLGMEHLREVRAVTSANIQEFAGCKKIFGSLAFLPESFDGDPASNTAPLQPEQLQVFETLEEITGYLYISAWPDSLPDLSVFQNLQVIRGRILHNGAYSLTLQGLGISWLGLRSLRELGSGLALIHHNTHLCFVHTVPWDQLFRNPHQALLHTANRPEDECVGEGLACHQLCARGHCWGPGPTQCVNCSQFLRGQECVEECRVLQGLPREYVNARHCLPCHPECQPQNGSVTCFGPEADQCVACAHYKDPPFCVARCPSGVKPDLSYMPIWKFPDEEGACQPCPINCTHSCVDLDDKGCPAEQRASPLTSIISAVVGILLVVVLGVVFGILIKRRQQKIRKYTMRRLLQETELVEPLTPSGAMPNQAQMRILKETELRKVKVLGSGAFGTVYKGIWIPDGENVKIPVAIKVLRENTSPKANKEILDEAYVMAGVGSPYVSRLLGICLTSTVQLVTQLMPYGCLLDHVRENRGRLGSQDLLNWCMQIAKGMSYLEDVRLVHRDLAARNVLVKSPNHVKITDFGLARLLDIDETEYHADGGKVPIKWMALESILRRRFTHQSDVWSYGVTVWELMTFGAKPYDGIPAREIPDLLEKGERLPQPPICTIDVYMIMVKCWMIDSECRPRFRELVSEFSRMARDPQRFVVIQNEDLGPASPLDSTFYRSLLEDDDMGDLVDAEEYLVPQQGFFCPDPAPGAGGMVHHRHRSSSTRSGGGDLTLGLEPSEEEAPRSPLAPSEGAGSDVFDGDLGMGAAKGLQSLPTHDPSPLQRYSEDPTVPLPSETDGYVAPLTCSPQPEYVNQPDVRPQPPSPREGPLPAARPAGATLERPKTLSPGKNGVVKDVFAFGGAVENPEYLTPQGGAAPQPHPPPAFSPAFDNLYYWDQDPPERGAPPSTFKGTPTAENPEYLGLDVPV

Regarding `COCCn1c(CN2CCN(c3cccc(Cl)c3)CC2)nc2c1c(=O)n(C)c(=O)n2C`, the viability in experiment [1] is 85%; in experiment [3], 85% (inactive); in experiment [4], 64.7% (inactive); in experiment [5] it was 72.9% (inactive); in experiment [6] (setting [9]), 55.4%; in experiment [6] (setting [10]), 72.9%. Moreover, the Her2 level in experiment [2] was 85% (inactive). Moreover, in experiment [6] (H69AR cells + 2 uM doxorubicin), the differential viability (reversal) was 17.6% (inactive). Further, the inhibition in experiment [7] was -5.87% (inactive); in experiment [8], 1.83% (inactive).

As for `O=C(c1ccccc1)c1ccc2nc[nH]c2c1`, the viability in experiment [1] is 96.5%; in experiment [3], 96.5% (inactive); in experiment [4] it was 75.4% (inactive); in experiment [5], 102% (inactive); in experiment [6] (setting [9]) it was 117%; in experiment [6] (setting [10]), 102%. Further, in experiment [2], the Her2 level was 89.5% (inactive). Also, the differential viability (reversal) in experiment [6] (H69AR cells + 2 uM doxorubicin) is -15.3% (inactive). In addition, the inhibition in experiment [7] was 0.26% (inactive); in experiment [8], 3.06% (inactive).

In the case of `CCn1nnc(NC(=O)c2ccc(-c3ccc(Cl)cc3)o2)n1`, the viability in experiment [1] is 87.5%; in experiment [3], 87.5% (inactive); in experiment [4] it was 90% (inactive); in experiment [5], 91.2% (inactive); in experiment [6] (setting [9]), 88%; in experiment [6] (setting [10]), 91.2%. For the same compound, the Her2 level in experiment [2] was 122% (inactive). Moreover, in experiment [6] (H69AR cells + 2 uM doxorubicin), the differential viability (reversal) was 3.21% (inactive). Also, the results for the inhibition in experiment [7] and in experiment [8] were -6.62% (inactive) and -0.66% (inactive), respectively.

Turning to `COc1ccc(CCNc2nc(N3CCOCC3)nc(N3CCOCC3)n2)cc1OC`, the viability in experiment [1] was 81%; in experiment [3], 81% (inactive); in experiment [4], 108% (inactive); in experiment [5], 96.7% (inactive); in experiment [6] (setting [9]), 94.6%; in experiment [6] (setting [10]), 96.7%. For the same compound, the Her2 level in experiment [2] is 91% (inactive). In addition, the differential viability (reversal) in experiment [6] (H69AR cells + 2 uM doxorubicin) is 2.03% (inactive). The inhibition was 0.4% (inactive) in experiment [7] and -4.84% (inactive) in experiment [8].

With `COc1ccccc1OCC(=O)NCC1CCCCC1`, the viability in experiment [1] was 94.5%; in experiment [3], 94.5% (inactive); in experiment [4] it was 93.2% (inactive); in experiment [5], 109% (inactive); in experiment [6] (setting [9]), 85.2%; in experiment [6] (setting [10]), 109%. Further, the Her2 level in experiment [2] is 114% (inactive). Also, the differential viability (reversal) in experiment [6] (H69AR cells + 2 uM doxorubicin) is 23.4% (inactive). Moreover, the inhibition in experiment [7] is -3.29% (inactive); in experiment [8], -9.33% (inactive).

`CCCOc1cccc(-c2nnc(N)s2)c1`: the viability was 102% in experiment [1]; 102% (inactive) in experiment [3]; 87.4% (inactive) in experiment [4]; 100% (inactive) in experiment [5]; 78.5% in experiment [6] (setting [9]); 100% in experiment [6] (setting [10]). Also, in experiment [2], the Her2 level is 121% (inactive). The differential viability (reversal) in experiment [6] (H69AR cells + 2 uM doxorubicin) is 21.6% (inactive). In addition, the inhibition was -4.8% (inactive) in experiment [7] and -5.56% (inactive) in experiment [8].

Turning to `COc1cc(NC(=O)Cc2nn(C)c(=O)c3ccccc23)cc(OC)c1`, the viability in experiment [1] was 87.5%; in experiment [3], 87.5% (inactive); in experiment [4], 73% (inactive); in experiment [5] it was 84.3% (inactive); in experiment [6] (setting [9]), 87.1%; in experiment [6] (setting [10]), 84.3%. In experiment [2], the Her2 level was 91.5% (inactive). Moreover, in experiment [6] (H69AR cells + 2 uM doxorubicin), the differential viability (reversal) is -2.83% (inactive). Moreover, the figures for the inhibition in experiment [7] and in experiment [8] were -2.24% (inactive) and -2.9% (inactive), respectively.

Consider `COc1cccc(NC(=O)N[C@@H](Cc2ccccc2)C(=O)O)c1`, for which the viability is 94% in experiment [1]; 94% (inactive) in experiment [3]; 93.8% (inactive) in experiment [4]; 114% (inactive) in experiment [5]; 94.5% in experiment [6] (setting [9]); 114% in experiment [6] (setting [10]). In addition, in experiment [2], the Her2 level was 91.5% (inactive). The differential viability (reversal) in experiment [6] (H69AR cells + 2 uM doxorubicin) was 19.6% (inactive). The inhibition is -4.46% (inactive) in experiment [7] and 2.06% (inactive) in experiment [8].

As to `O=C1N(CCCCN2C(=O)C3(OCCO3)c3ccccc32)c2ccccc2C12OCCO2`, the viability was 100% in experiment [1]; 100% (inactive) in experiment [3]; 73.2% (inactive) in experiment [4]; 84.9% (inactive) in experiment [5]; 73.7% in experiment [6] (setting [9]); 84.9% in experiment [6] (setting [10]). In experiment [2], the Her2 level is 84.5% (inactive). In experiment [6] (H69AR cells + 2 uM doxorubicin), the differential viability (reversal) is 11.1% (inactive). Moreover, the inhibition was -0.39% (inactive) in experiment [7] and 11.5% (inactive) in experiment [8].

Take `COc1ccc(N2CCN(C(=O)C(OC(C)=O)c3ccccc3)CC2)cc1` (stereo not given): the viability in experiment [1] is 96.5%; in experiment [3] it was 96.5% (inactive); in experiment [4], 89.4% (inactive); in experiment [5], 97% (inactive); in experiment [6] (setting [9]), 94.9%; in experiment [6] (setting [10]), 97%. The Her2 level in experiment [2] is 99% (inactive). Also, in experiment [6] (H69AR cells + 2 uM doxorubicin), the differential viability (reversal) was 2.1% (inactive). The values for the inhibition in experiment [7] and in experiment [8] were -0.53% (inactive) and -2.38% (inactive), respectively.

For the compound `Cc1cc(NC(=O)c2ccc3c(c2)C(=O)N(Cc2cccnc2)C3=O)no1`, the viability is 96.5% in experiment [1]; 96.5% (inactive) in experiment [3]; 106% (inactive) in experiment [4]; 102% (inactive) in experiment [5]; 102% in experiment [6] (setting [9]); 102% in experiment [6] (setting [10]). For the same compound, the Her2 level in experiment [2] was 110% (inactive). Also, in experiment [6] (H69AR cells + 2 uM doxorubicin), the differential viability (reversal) is 0.045% (inactive). In addition, the inhibition in experiment [7] is -1.07% (inactive); in experiment [8], 12.5% (inactive).

On to `C/C(=C(\C#N)C(=O)NCCCN1CCOCC1)N(C)C`, for which the viability was 96.5% in experiment [1]; 96.5% (inactive) in experiment [3]; 95.2% (inactive) in experiment [4]; 102% (inactive) in experiment [5]; 93.1% in experiment [6] (setting [9]); 102% in experiment [6] (setting [10]). The Her2 level in experiment [2] is 106% (inactive). For the same compound, the differential viability (reversal) in experiment [6] (H69AR cells + 2 uM doxorubicin) is 8.58% (inactive). For the same compound, the inhibition in experiment [7] is -1.58% (inactive); in experiment [8] it was 5.57% (inactive).

Turning to `CCN(CC)CCCn1c(=S)[nH]c2cc(Cl)ccc2c1=O`, the viability was 101% in experiment [1]; 101% (inactive) in experiment [3]; 106% (inactive) in experiment [4]; 97% (inactive) in experiment [5]; 90.4% in experiment [6] (setting [9]); 97% in experiment [6] (setting [10]). Moreover, the Her2 level in experiment [2] is 96% (inactive). The differential viability (reversal) in experiment [6] (H69AR cells + 2 uM doxorubicin) is 6.63% (inactive). Also, the inhibition is -6.27% (inactive) in experiment [7] and 1.8% (inactive) in experiment [8].
